Assay results: the M2OR odorant receptor database

Assays:
Conditions in all cases: stereoisomer not certain
[1] = biological target: T1, UniProt Q8VGC6
T1 sequence (whole entry): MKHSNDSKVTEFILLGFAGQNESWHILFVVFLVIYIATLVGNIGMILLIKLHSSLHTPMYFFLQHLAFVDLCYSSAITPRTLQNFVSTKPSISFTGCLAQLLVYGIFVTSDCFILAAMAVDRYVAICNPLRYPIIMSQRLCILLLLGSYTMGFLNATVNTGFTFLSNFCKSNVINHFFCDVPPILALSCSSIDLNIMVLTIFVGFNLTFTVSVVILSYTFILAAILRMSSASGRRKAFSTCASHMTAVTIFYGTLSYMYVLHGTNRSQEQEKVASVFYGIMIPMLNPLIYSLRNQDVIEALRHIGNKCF
In short: (§1)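 Each entry records the cell line, G-protein, co-transfected protein and tags used. Methods varied with the source, often transient luciferase assays in mammalian cell lines. A receptor–molecule pair is called responsive (active) if the original authors judged its signal statistically different from baseline and non-responsive (inactive) otherwise.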

[2] = biological target: T2, UniProt Q8VGD7
T2 sequence (whole entry): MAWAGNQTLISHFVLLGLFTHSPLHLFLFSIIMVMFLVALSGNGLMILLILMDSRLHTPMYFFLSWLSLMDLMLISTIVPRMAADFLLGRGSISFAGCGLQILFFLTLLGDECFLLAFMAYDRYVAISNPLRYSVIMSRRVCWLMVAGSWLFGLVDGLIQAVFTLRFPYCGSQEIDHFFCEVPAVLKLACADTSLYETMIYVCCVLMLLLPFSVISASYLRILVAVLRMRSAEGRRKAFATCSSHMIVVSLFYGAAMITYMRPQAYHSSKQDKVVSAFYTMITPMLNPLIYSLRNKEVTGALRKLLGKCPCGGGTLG
In short: as §1

[3] = biological target: UniProt Q8VGE3
In short: as §1

[4] = biological target: T3, UniProt Q8VGH1
T3 sequence (whole entry): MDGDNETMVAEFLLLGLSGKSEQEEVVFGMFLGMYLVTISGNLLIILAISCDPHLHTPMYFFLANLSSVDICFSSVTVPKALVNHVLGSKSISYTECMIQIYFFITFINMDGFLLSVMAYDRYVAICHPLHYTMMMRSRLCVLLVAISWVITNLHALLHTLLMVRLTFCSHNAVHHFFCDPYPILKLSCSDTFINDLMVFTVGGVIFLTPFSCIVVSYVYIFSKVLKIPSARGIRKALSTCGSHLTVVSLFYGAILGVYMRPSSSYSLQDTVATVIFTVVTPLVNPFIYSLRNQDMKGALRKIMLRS
In short: as §1

[5] = biological target: T4, UniProt Q8VGJ1
T4 sequence (whole entry): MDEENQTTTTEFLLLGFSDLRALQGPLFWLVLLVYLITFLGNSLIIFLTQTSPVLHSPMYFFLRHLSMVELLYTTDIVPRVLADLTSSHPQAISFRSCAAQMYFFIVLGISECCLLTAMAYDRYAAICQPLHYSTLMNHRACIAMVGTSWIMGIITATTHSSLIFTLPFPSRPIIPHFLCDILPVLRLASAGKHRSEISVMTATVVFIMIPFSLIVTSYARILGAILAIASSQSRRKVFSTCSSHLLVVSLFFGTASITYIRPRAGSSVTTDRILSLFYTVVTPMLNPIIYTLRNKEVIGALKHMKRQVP
In short: as §1

[6] = biological target: T5, UniProt Q8VGJ3
T5 sequence (whole entry): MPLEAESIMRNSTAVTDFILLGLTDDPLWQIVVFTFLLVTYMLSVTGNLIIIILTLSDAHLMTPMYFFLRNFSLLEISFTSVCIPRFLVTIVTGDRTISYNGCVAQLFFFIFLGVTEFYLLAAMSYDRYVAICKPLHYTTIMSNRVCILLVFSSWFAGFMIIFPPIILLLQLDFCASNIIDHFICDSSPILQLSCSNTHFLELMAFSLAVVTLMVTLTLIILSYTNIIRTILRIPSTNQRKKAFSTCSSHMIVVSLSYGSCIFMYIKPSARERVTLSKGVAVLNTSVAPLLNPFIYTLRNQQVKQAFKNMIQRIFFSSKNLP
In short: as §1

[7] = biological target: T6, UniProt Q8VGJ5
T6 sequence (whole entry): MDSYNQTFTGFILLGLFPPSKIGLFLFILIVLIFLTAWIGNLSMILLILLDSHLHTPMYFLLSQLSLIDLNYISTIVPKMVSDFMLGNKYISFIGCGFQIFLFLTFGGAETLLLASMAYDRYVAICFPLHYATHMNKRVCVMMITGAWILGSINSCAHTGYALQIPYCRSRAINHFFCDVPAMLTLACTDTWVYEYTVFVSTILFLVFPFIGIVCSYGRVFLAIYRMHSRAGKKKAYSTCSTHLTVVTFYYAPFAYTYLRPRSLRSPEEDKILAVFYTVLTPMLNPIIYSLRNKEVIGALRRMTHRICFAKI
In short: as §1

[8] = biological target: UniProt Q8VGK6
In short: as §1

[9] = biological target: T7, UniProt Q8VGL0
T7 sequence (whole entry): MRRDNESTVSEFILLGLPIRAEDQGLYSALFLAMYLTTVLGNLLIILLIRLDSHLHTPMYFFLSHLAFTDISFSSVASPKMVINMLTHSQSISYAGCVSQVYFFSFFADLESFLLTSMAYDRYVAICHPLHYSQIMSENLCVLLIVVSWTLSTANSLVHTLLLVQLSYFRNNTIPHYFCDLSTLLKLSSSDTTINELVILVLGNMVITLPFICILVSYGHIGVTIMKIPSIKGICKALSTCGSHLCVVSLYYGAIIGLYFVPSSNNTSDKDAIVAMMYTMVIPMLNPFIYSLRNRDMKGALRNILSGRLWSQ
In short: as §1

[10] = biological target: T8, UniProt Q8VGL7
T8 sequence (whole entry): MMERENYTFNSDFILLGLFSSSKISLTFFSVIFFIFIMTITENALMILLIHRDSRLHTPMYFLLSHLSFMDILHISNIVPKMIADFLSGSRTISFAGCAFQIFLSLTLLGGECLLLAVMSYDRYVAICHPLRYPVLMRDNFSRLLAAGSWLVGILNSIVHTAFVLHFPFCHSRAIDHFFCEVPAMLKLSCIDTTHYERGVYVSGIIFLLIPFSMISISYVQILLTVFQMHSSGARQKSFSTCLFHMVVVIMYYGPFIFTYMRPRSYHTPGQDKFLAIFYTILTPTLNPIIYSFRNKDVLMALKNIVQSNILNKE
In short: as §1

[11] = biological target: T9, UniProt Q8VGM2
T9 sequence (whole entry): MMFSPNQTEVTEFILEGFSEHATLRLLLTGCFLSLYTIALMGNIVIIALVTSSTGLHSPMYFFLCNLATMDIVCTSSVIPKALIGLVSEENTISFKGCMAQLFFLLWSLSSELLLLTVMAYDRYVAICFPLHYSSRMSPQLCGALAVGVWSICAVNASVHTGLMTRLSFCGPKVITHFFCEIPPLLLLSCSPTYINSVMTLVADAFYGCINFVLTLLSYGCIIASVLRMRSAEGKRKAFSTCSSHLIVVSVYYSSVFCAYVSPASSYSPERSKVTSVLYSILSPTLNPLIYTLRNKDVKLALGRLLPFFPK
In short: as §1

[12] = biological target: T10, UniProt Q8VGP6
T10 sequence (whole entry): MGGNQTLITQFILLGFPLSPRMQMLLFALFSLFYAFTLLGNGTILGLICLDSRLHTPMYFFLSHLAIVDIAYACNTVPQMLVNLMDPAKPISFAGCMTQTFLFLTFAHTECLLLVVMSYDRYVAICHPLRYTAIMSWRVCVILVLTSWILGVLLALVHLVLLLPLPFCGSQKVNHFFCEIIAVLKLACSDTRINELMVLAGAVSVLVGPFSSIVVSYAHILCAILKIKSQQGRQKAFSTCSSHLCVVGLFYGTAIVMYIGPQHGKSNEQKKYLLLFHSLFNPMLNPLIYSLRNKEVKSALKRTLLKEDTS
In short: as §1

[13] = biological target: T11, UniProt Q8VGQ3
T11 sequence (whole entry): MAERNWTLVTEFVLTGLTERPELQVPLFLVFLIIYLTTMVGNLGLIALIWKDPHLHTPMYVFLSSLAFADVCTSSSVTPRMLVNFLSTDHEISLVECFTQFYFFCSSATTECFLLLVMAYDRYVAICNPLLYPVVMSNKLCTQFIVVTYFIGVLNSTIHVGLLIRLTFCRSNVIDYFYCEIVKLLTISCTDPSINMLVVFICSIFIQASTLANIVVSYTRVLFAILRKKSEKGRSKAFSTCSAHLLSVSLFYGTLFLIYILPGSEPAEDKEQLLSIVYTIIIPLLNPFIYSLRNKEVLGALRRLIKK
In short: as §1

[14] = biological target: T12, UniProt Q8VGT4
T12 sequence (whole entry): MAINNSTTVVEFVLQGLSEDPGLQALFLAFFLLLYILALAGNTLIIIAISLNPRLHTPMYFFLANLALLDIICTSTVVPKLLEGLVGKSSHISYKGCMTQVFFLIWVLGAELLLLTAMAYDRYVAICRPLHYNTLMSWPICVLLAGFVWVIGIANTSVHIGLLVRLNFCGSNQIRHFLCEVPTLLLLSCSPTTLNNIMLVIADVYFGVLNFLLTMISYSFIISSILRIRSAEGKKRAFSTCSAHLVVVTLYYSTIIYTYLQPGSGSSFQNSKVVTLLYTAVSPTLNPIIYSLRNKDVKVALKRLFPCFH
In short: as §1

[15] = biological target: T13, UniProt Q8VGU3
T13 sequence (whole entry): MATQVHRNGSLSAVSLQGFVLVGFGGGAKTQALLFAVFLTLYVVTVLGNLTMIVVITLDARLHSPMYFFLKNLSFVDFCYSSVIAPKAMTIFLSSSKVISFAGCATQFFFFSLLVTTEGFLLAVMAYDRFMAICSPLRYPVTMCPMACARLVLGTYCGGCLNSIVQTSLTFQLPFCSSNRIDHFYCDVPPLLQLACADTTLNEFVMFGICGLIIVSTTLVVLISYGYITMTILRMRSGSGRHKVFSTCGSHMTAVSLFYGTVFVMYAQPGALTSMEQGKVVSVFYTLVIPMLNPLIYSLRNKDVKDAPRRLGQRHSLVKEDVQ
In short: as §1

[16] = biological target: T14, UniProt Q8VGV1
T14 sequence (whole entry): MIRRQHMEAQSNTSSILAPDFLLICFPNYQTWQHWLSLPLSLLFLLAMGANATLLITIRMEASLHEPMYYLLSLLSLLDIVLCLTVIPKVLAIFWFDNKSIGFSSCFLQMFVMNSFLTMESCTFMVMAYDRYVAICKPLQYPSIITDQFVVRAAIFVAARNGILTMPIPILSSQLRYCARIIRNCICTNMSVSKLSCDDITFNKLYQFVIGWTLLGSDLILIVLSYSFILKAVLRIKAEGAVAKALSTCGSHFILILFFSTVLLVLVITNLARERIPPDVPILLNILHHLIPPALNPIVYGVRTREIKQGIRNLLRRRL
In short: as §1

[17] = biological target: T15, UniProt Q8VGV7
T15 sequence (whole entry): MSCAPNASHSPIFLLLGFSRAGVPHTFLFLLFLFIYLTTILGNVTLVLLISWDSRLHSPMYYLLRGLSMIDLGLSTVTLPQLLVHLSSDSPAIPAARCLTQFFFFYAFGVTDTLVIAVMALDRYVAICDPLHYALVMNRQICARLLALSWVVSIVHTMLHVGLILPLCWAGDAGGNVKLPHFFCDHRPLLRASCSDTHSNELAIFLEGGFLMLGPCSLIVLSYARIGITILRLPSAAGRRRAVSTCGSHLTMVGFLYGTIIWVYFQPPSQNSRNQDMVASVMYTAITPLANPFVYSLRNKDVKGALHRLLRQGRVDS
In short: as §1

[18] = biological target: T16, UniProt Q8VGX3
T16 sequence (whole entry): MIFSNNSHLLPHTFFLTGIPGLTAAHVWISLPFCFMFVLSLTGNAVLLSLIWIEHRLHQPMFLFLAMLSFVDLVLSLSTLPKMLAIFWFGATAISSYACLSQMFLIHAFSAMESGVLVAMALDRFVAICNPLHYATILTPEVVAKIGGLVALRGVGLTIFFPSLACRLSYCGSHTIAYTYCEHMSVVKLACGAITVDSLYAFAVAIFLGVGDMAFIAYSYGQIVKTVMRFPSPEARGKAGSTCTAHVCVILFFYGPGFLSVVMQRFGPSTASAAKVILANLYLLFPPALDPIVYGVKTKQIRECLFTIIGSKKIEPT
In short: as §1

[19] = biological target: T17, UniProt Q8VGX5
T17 sequence (whole entry): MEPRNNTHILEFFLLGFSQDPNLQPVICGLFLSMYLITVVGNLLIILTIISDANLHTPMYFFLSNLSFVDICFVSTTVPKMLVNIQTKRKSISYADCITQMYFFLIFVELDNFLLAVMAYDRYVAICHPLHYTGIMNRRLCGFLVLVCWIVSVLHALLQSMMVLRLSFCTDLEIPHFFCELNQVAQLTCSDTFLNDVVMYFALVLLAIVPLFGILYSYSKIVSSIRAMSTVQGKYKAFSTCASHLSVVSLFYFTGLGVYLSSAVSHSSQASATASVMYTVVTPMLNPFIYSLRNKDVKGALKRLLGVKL
In short: as §1

Measured: odorant receptor agonist call

UniProt Q8VGE3, sequence (Q8VGE3 as listed by the source): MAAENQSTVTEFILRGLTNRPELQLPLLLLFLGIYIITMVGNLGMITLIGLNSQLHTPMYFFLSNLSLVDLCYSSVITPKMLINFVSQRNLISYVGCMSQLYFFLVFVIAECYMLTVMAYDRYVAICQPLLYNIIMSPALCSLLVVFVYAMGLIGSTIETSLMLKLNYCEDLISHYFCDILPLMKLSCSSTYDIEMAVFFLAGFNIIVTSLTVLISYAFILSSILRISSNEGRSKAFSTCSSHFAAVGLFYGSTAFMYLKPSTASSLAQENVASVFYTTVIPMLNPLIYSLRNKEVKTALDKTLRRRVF
UniProt Q8VGK6, sequence (Q8VGK6 as listed by the source): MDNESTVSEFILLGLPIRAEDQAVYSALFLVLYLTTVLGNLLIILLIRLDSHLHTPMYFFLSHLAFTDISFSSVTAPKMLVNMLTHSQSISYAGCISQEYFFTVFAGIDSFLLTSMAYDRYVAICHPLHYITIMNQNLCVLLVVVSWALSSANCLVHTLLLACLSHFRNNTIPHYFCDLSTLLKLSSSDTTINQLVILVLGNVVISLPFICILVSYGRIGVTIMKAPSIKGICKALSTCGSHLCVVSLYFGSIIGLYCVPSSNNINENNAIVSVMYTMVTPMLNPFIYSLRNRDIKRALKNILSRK

O=C1CCOc2ccccc21
active: [2] | [3] | [4] | [7] | [8] | [10] | [19]
inactive: [1] | [5] | [6] | [9] | [11] | [12] | [13] | [14] | [15] | [16] | [17] | [18]

CCOc1ccccc1
inactive: [1]

OCc1ccccc1
inactive: [1]

CCCC(=O)C(C)=O
inactive: [1] | [2] | [4] | [5] | [6] | [7] | [9] | [10] | [11] | [12] | [13] | [14] | [15] | [16] | [17] | [18] | [19]
